Active and inactive are the calls of the source. The calls are words filed in the database; no cut-off is given here.
What was measured:
[1] = Induction of pSP64 plasmid DNA relaxation by agarose gel electrophoresis in presence of Cu2+
Method in brief: (§1)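 Cell-free cleavage of supercoiled, covalently closed circular pSP64 plasmid DNA, with or without Cu2+. Reactions ran 1 h at 37 °C and were stopped with bromophenol blue in 30% glycerol. Products were resolved on 1% agarose containing 0.7 µg/mL ethidium bromide in Tris-borate-EDTA at 130 V for 3 h and viewed under UV. Forms I, II (nicked) and III (linear) were scored.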

[2] = Induction of supercoiled pSP64 plasmid DNA cleavage assessed as increase in nicked form 2 at 500 nM by agarose gel electrophoresis in presence of Cu2+; method in brief: as §1
[3] = Induction of supercoiled pSP64 plasmid DNA cleavage assessed as increase in linear duplex form 3 at 10 uM by agarose gel electrophoresis; method in brief: as §1
[4] = Induction of supercoiled pSP64 plasmid DNA cleavage assessed as increase in nicked form 2 at 10 uM by agarose gel electrophoresis; method in brief: as §1
[5] = Induction of supercoiled pSP64 plasmid DNA cleavage assessed as increase in nicked form 2 at 2.5 uM by agarose gel electrophoresis in presence of Cu2+; method in brief: as §1
[6] = Induction of supercoiled pSP64 plasmid DNA cleavage assessed as increase in linear duplex form 3 by agarose gel electrophoresis; method in brief: as §1
[7] = Induction of supercoiled pSP64 plasmid DNA cleavage assessed as increase in nicked form 2 at 1 uM by agarose gel electrophoresis; method in brief: as §1
[8] = Induction of supercoiled pSP64 plasmid DNA cleavage assessed as increase in nicked form 2 at 0.25 uM by agarose gel electrophoresis in presence of Cu2+; method in brief: as §1

Row | Compound | Activity [1] | Activity [2] | Activity [3] | Activity [4] | Activity [5] | Activity [6] | Activity [7] | Activity [8]
1 | Oc1cc(O)c2c(c1)O[C@H](c1ccc(O)c(O)c1)[C@@H](O)C2 | Dose-dependent effect | > 50% | Active |  |  |  |  | 
2 | COc1cc(C=O)cc(OC)c1O | Dose-dependent effect |  |  | > 50% | Active | inactive |  | 
3 | COc1cc([C@@H]2OC[C@@H]3[C@H]2CO[C@H]3c2cc(OC)c(O)c(OC)c2)cc(OC)c1O | Dose-dependent effect |  |  |  |  | inactive | > 50% | Active
4 | Oc1cc(O)c2c(c1)O[C@@H](c1ccc(O)c(O)c1)[C@@H](O)C2 | Dose-dependent effect | > 50% | Active |  |  |  |  | 
